ChEMBL document CHEMBL1132620, “Piperazine imidazo[1,5-a]quinoxaline ureas as high-affinity GABAA ligands of dual functionality” (J Med Chem, 1999)
The source made the active and inactive calls. No cut-off for these calls is given here.

How the values were obtained:
Mus musculus [1] = experiment: In vivo efficacy is evaluated by percent control of cerebellar GMP levels in (drug+stress) treated mice/mice under stress; format: functional; parameters: concentration or dose not given beside the values
How it was run: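 Male CF-1 mice given drug orally in vehicle 122 before electric footshock stress, controls given vehicle (1 mL/100 g); killed 30 min after treatment; cerebellum homogenized in 1% perchloric acid, iced 30 min, boiled 5 min, spun 17000g 20 min; supernatant cGMP by radioimmunoassay, expressed as % of stress control.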

Mus musculus [2] = experiment: In vivo acute electroshock physical dependence activity in mice; Not active.; format: functional, organism-based
[3] = target: T1, GABA-A receptor; anion channel (Rattus norvegicus) (UniProt O09028+P15431+P18506+P18508+P19969+P20236+P23574+P23576+P28471+P28473+P30191+P62813+P63079+P63138+Q91ZM7+Q9ES14); experiment: Inhibition of [35S]TBPS binding to GABA-A Benzodiazepine receptor of rat brain membranes; format: cell membranes; conditions: Membrane
[4] = target: T2, GABA-A receptor; alpha-1/beta-2/gamma-2 (Homo sapiens) (UniProt P14867+P47870+P18507); experiment: (§1) In vitro GABA-mediated chloride current in A293 cells expressing GABA-A benzodiazepine receptor alpha-1-beta-2-gamma-2 subunits at 5 uM; format: functional, cell-based; conditions: HEK293
Rattus norvegicus [5] = experiment: In vivo efficacy evaluated for ability to antagonize metrazole induced clonic convulsions in rat after ip injection; format: functional
Mus musculus [6] = species: Mus musculus; experiment: Ability to antagonize the muscle relaxation effect in mice caused by a benzodiazepine full agonist, triazolam.; format: functional
How it was run: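 Muscle relaxation induced by triazolam; test compound and triazolam given separately, traction scored 30 min after dosing; ED50 for blocking the relaxant effect.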

[7] = target: GABA-A receptor; anion channel; experiment: (§2) Displacement of [3H]flunitrazepam from GABA-A benzodiazepine receptor of rat cortical membranes; format: cell membranes, Membrane
How it was run: (§3)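 Rat membranes incubated 60 min at 4 °C with [3H]flunitrazepam, 50 µg membrane protein and graded test drug in 200 µL containing NaCl, 10 mM Hepes/Tris pH 7.4 and 1 mM MgCl2; bound ligand separated by rapid filtration on GF/B; mean affinity, SE ≤10% of mean.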

[8] = target: GABA A receptor alpha-3/beta-2/gamma-2 (Homo sapiens) (UniProt P47870+P18507+P34903); experiment: In vitro GABA-mediated chloride current in A293 cells expressing GABA-A benzodiazepine receptor alpha-3-beta-2-gamma-2 subunits at 5 uM; format: functional, cell-based; conditions: HEK293
[9] = target: T1, GABA-A receptor; anion channel (Rattus norvegicus); experiment: Shift in [35S]TBPS binding to GABA-A Benzodiazepine receptor of rat brain membrane
[10] = target: T1, GABA-A receptor; anion channel (Rattus norvegicus); experiment: as §2; format: cell membranes; parameters: concentration or dose not given beside the values; conditions: Membrane, concentration not given here; how it was run: as §3
Mus musculus [11] = experiment: In vivo acute electroshock physical dependence activity in mice; Active; format: functional, organism-based
[12] = target: T1, GABA-A receptor; anion channel (Rattus norvegicus); conditions: Membrane
[13] = target: T2, GABA-A receptor; alpha-1/beta-2/gamma-2 (Homo sapiens); experiment: as §1; format: functional, cell-based; conditions: HEK293; remark: listed apart in the source
Mus musculus [14] = species: Mus musculus; experiment: Compound was evaluated for their ability to antagonize the muscle relaxation effects of benzodiazepine full agonist, triazolam.
Mus musculus [15] = experiment: In vivo efficacy was evaluated for their ability to antagonize metrazole induced clonic convulsants in rat after ip injection.
Mus musculus [16] = experiment: In vivo efficacy is evaluated by percent control of cerebellar GMP content in CF1 mice and result is expressed as crebrellar GMP levels in (drug+stress) treated mice and mice under stress.; format: functional
How it was run: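 Male CF-1 mice dosed orally in vehicle 122 (controls get vehicle, 1 mL/100 g), then given electric footshock stress. Killed 30 min after dosing. Cerebellum homogenized in 10 volumes of 1% perchloric acid, kept 30 min on ice, boiled 5 min, spun 17000g for 20 min. cGMP measured by radioimmunoassay. Expressed as % of the (drug + stress)/stress response versus vehicle-shock controls.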

Rattus norvegicus [17] = experiment: Mean number of shocks produced by the compound in rats at a dose of 0.3 mg/kg was determined by vogel's punished licking assay; format: functional
How it was run: (§4)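 Vogel punished licking test in rats; number of shocks accepted recorded per dose group (n 6–10); each dose compared with the 0 mg/kg group of the same experiment by Wilcoxon rank sum test.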

Rattus norvegicus [18] = experiment: Mean number of shocks produced by CDPZ in rats at a dose of 12 mg/kg was determined by vogel's punished licking assay; format: functional; how it was run: as §4
Rattus norvegicus [19] = experiment: Mean number of shocks produced by the compound in rats at a dose of 1 mg/kg was determined by vogel's punished licking assay; format: functional; how it was run: as §4
Rattus norvegicus [20] = experiment: Mean number of shocks produced by the compound in rats at a dose of 3 mg/kg was determined by vogel's punished licking assay; format: functional; how it was run: as §4
Rattus norvegicus [21] = experiment: Mean number of shocks produced by the compound in rats at a dose of 0 mg/kg was determined by vogel's punished licking assay; format: functional; how it was run: as §4
Rattus norvegicus [22] = experiment: Mean number of shocks produced by the compound in rats at a dose of 10 mg/kg was determined by vogel's punished licking assay; format: functional; how it was run: as §4

SMILES	Control (Mus musculus [1])	Change in Cl- current [4]	ED50 (Rattus norvegicus [5])	ED50 (Mus musculus [6])	Ki [7]	Change in Cl- current [8]	Shift [9]	inhibition [10]	Acute electroshock activity (Mus musculus [11])	other results
CN(C)C(=O)N1Cc2c(-c3noc(C4CC4)n3)ncn2-c2ccccc21 [PNU-91571]	61%	0.68	21 mg/kg	1 mg/kg						Acute electroshock activity (Mus musculus [2]): inactive; Shift [3]: 0.69
Cc1ccc2c(c1)N(C(=O)N1C[C@@H](C)N(C)[C@@H](C)C1)Cc1c(C(=O)OC(C)(C)C)ncn1-2	57%	1.37	1.6 mg/kg	> 30 mg/kg	9.5 nM	0.56	0.11	64%	Active	
CC(C)n1c(=O)c2c(-c3noc(C4CC4)n3)ncn2c2ccccc21 [PANADIPLON]	87%	0.04	1.6 mg/kg	1.7 mg/kg						Acute electroshock activity (Mus musculus [2]): inactive; Shift [12]: 0.06
Cc1ccc2c(c1)N(C(=O)N1C[C@@H](C)N[C@@H](C)C1)Cc1c(C(=O)OC(C)(C)C)ncn1-2	73%	0.3		> 30 mg/kg	4.66 nM	0.1	0.38	55%	Active	Change in Cl- current [13]: 0.84
CC(C)(C)OC(=O)c1ncn2c1CN(C(=O)N1CCCCC1)c1ccccc1-2	91%	0	> 50 mg/kg	4 mg/kg	1.35 nM			44%		Acute electroshock activity (Mus musculus [2]): inactive; Shift [3]: 0.08
CN1CCN(C(=O)N2Cc3c(C(=O)OC(C)(C)C)ncn3-c3ccc(Cl)cc32)CC1	94%	0.98	7.4 mg/kg	11 mg/kg	10.9 nM	0.44	0.57	29%		
CC1CN(C)CC(C)N1C(=O)N1Cc2c(C(=O)OC(C)(C)C)ncn2-c2ccc(Cl)cc21 (configuration not stated)	100%	1.71	6.2 mg/kg	> 30 mg/kg	90.2 nM	0.69	1.02	32%		Acute electroshock activity (Mus musculus [2]): inactive
CC(C)(C)OC(=O)c1ncn2c1CN(C(=O)N1CCOCC1)c1ccccc1-2		0.14	> 50 mg/kg		2.47 nM					Shift [3]: 0
C[C@H]1CN(C(=O)N2Cc3c(C(=O)OC(C)(C)C)ncn3-c3ccc(Cl)cc32)CCN1	56%	0.1	1.2 mg/kg	> 30 mg/kg	6.71 nM		0.12	74%	Active	Change in Cl- current [13]: 0.8
C[C@@H]1CN(C(=O)N2c3cc(Cl)ccc3-n3cnc(C(=O)OC(C)(C)C)c3C2(C)C)C[C@H](C)N1	30%	0.96	0.4 mg/kg		19.9 nM	1.08	1.23	94%	Active	
CN1C(=O)CN=C(c2ccccc2)c2cc(Cl)ccc21 [DIAZEPAM]										ED50 (Mus musculus [14]): > 30 mg/kg; ED50 (Mus musculus [15]): 0.5 mg/kg; Control (Mus musculus [16]): 0.44%
CN(C)C(=O)N1Cc2c(C(=O)OC(C)(C)C)ncn2-c2ccc(Cl)cc21		0.35	10.5 mg/kg		5.56 nM					Shift [3]: 0.51
C[C@H]1NCCN(C(=O)N2Cc3c(C(=O)OC(C)(C)C)ncn3-c3ccc(Cl)cc32)[C@H]1C	70%	0	0.7 mg/kg	> 30 mg/kg	2.34 nM		0.27	78%	Active	Change in Cl- current [13]: 0.7
CC(C)(C)OC(=O)c1ncn2c1CN(C(=O)N1CCN(C(C)(C)C)CC1)c1cc(Cl)ccc1-2		0.12	50 mg/kg	> 30 mg/kg	20.9 nM			62%	Active	Shift [3]: -0.03
CC(C)N1[C@H](C)CN(C(=O)N2Cc3c(C(=O)OC(C)(C)C)ncn3-c3ccc(Cl)cc32)C[C@@H]1C	52%	-0.32	35.3 mg/kg	> 30 mg/kg	5.16 nM		-0.97	85%		Mean no. of shocks (Rattus norvegicus [17]): 6.3; Acute electroshock activity (Mus musculus [2]): inactive; Change in Cl- current [13]: 0.9; Mean no. of shocks (Rattus norvegicus [18]): 26; Mean no. of shocks (Rattus norvegicus [19]): 5.3; Mean no. of shocks (Rattus norvegicus [20]): 5; Mean no. of shocks (Rattus norvegicus [21]): 6.6; Mean no. of shocks (Rattus norvegicus [22]): <3.4
Cc1ccc2c(c1)N(C(=O)N1CCN[C@@H](C)C1)Cc1c(C(=O)OC(C)(C)C)ncn1-2	55%	0.4	25 mg/kg	> 30 mg/kg	17.9 nM		0.59	32%	Active	Change in Cl- current [13]: 1.1
C[C@@H]1CN(C(=O)N2c3cc(Cl)ccc3-n3cnc(C(=O)OC(C)(C)C)c3C2(C)C)C[C@H](C)N1C	38%	2.6	0.6 mg/kg	> 30 mg/kg	39.7 nM	0.68	1.43	84%	Active	
